# In ChEMBL document CHEMBL1649119, “Daptomycin pharmacokinetics in adult oncology patients with neutropenic fever” (Antimicrob Agents Chemother, 2009):
# Legend:
# [1] = Apparent volume of distribution during terminal phase in healthy human at 8 mg/kg, iv administered as 30 mins infusion every 24 hrs measured on day 7; type: ADME, organism-based; parameters: dose 8 mg/kg, route intravenous; conditions: in vivo
# [2] = Clearance in nonobese human subjects at 4 mg/kg, iv administered as single dose 30 mins infusion; type: ADME, organism-based; parameters: dose 4 mg/kg, route intravenous; conditions: in vivo
# [3] = Unbound fraction in healthy human plasma at 6 mg/kg, iv administered as 30 mins infusion every 24 hrs measured on day 7; type: ADME, organism-based; parameters: dose 6 mg/kg, route intravenous
# [4] = AUC (0 to infinity) in moderately obese adult human at 4 mg/kg, iv administered as single dose 30 mins infusion; type: ADME, organism-based; parameters: time infinity, dose 4 mg/kg, route intravenous; conditions: plasma
# [5] = Cmax in healthy human at 8 mg/kg, iv administered as 30 mins infusion every 24 hrs measured on day 1; type: ADME, organism-based; parameters: dose 8 mg/kg, route intravenous; conditions: in vivo
# [6] = Cmax in nonobese human at 4 mg/kg, iv administered as single dose 30 mins infusion; type: ADME, organism-based; parameters: dose 4 mg/kg, route intravenous; conditions: in vivo
# [7] = Cmax in healthy human subjects at 10 mg/kg, iv administered as 30 mins infusion every 24 hrs measured on day 14; type: ADME, organism-based; parameters: dose 10 mg/kg, route intravenous; conditions: in vivo
# [8] = Mean residence time in young healthy human at 4 mg/kg, iv administered as single dose 30 mins infusion; type: ADME, organism-based; parameters: dose 4 mg/kg, route intravenous; conditions: in vivo
# [9] = AUC (0 to infinity) in healthy human at 4 mg/kg, iv administered as 30 mins infusion every 24 hrs measured on day 1; type: ADME, organism-based; parameters: time infinity, dose 4 mg/kg, route intravenous; conditions: plasma
# [10] = AUC (0 to infinity) in healthy human at 8 mg/kg, iv administered as 30 mins infusion every 24 hrs measured on day 14; type: ADME, organism-based; parameters: time infinity, dose 8 mg/kg, route intravenous; conditions: plasma
# [11] = AUC (0 to infinity) in healthy human subjects at 12 mg/kg, iv administered as 30 mins infusion every 24 hrs measured on day 14; type: ADME, organism-based; parameters: time infinity, dose 12 mg/kg, route intravenous; conditions: plasma
# [12] = Half life in nonobese human at 4 mg/kg, iv administered as single dose 30 mins infusion; type: ADME, organism-based; parameters: dose 4 mg/kg, route intravenous; conditions: in vivo
# [13] = Clearance in healthy human at 8 mg/kg, iv administered as 30 mins infusion every 24 hrs measured on day 14; type: ADME, organism-based; parameters: dose 8 mg/kg, route intravenous; conditions: in vivo
# [14] = Clearance in morbidly obese adult human at 4 mg/kg, iv administered as single dose 30 mins infusion; type: ADME, organism-based; parameters: dose 4 mg/kg, route intravenous; conditions: in vivo
# Homo sapiens = assay: Unbound clearance in healthy human at 8 mg/kg, iv administered as 30 mins infusion every 24 hrs measured on day 14; type: ADME, organism-based; parameters: dose 8 mg/kg, route intravenous; conditions: in vivo
# [15] = Renal clearance in healthy adult human at 6 mg/kg, iv administered as single dose 30 mins infusion; type: ADME, organism-based, Kidney; parameters: dose 6 mg/kg, route intravenous; conditions: in vivo, read-out: CL_renal (converted)
# [16] = AUC (0 to tau) in healthy human subjects at 6 mg/kg, iv administered as 30 mins infusion every 24 hrs measured on days 1-3; type: ADME, organism-based; parameters: dose 6 mg/kg, route intravenous; conditions: plasma
# [17] = Apparent volume of distribution during terminal phase in healthy human subjects at 10 mg/kg, iv administered as 30 mins infusion every 24 hrs measured on day 4; type: ADME, organism-based; parameters: dose 10 mg/kg, route intravenous; conditions: in vivo
# [18] = Cmax in young healthy human at 4 mg/kg, iv administered as single dose 30 mins infusion; type: ADME, organism-based; parameters: dose 4 mg/kg, route intravenous; conditions: in vivo
# [19] = Half life in healthy human subjects at 12 mg/kg, iv administered as 30 mins infusion every 24 hrs measured on day 14; type: ADME, organism-based; parameters: dose 12 mg/kg, route intravenous; conditions: in vivo
# [20] = Clearance in cancer patient with neutropenic fever at 6 mg/kg, iv administered as 30 mins infusion every 24 hrs; type: ADME, organism-based; parameters: dose 6 mg/kg, route intravenous; conditions: human, in vivo
# Method in brief: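 29 adult oncology patients with neutropenic fever received 6 mg/kg (total body weight) as a 30-min IV infusion every 24 h. Plasma was sampled predose, at the end of infusion, and at 0.5, 1, 2, 4, 8, 12 and 24 h. Total drug was measured by validated HPLC (linear 1–100 μg/ml). Noncompartmental clearance = dose/AUC0-∞, with AUC from trapezoids plus last concentration/λz. Mean ± SD.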
# [21] = Apparent volume of distribution during terminal phase in healthy human subjects at 6 mg/kg, iv administered as 30 mins infusion every 24 hrs measured on day 4; type: ADME, organism-based; parameters: dose 6 mg/kg, route intravenous; conditions: in vivo
# [22] = Half life in healthy human at 6 mg/kg, iv administered as 30 mins infusion every 24 hrs measured on day 7; type: ADME, organism-based; parameters: dose 6 mg/kg, route intravenous; conditions: in vivo
# [23] = Volume of distribution at steady state in cancer patient with neutropenic fever at 6 mg/kg, iv administered as 30 mins infusion every 24 hrs; type: ADME, organism-based; parameters: dose 6 mg/kg, route intravenous; conditions: human, in vivo, read-out: Vdss
# [24] = Plasma concentration in cancer patient with neutropenic fever at 6 mg/kg, iv administered as 30 mins infusion every 24 hrs measured after 24 hrs; type: ADME, organism-based; parameters: dose 6 mg/kg, route intravenous; conditions: human
# Method in brief: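 29 adult oncology patients with neutropenic fever received 6 mg/kg (total body weight) daptomycin as a 30-min IV infusion every 24 h. Plasma was sampled predose, at end of infusion, and 0.5, 1, 2, 4, 8, 12 and 24 h after infusion start. Total drug was measured by validated HPLC (linear 1–100 μg/ml, detection limit 1 μg/ml). Tmax was the observed value, analysed noncompartmentally.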
compound,measurement,setting,value
CCCCCCCCCC(=O)N[C@@H](Cc1c[nH]c2ccccc12)C(=O)N[C@H](CC(N)=O)C(=O)N[C@@H](CC(=O)O)C(=O)N[C@@H]1C(=O)NCC(=O)N[C@@H](CCCN)C(=O)N[C@@H](CC(=O)O)C(=O)N[C@H](C)C(=O)N[C@@H](CC(=O)O)C(=O)NCC(=O)N[C@H](CO)C(=O)N[C@@H]([C@H](C)CC(=O)O)C(=O)N[C@@H](CC(=O)c2ccccc2N)C(=O)O[C@@H]1C,Vd,[1],0.092 L/kg
same,clearance,[2],0.2 mL/min/kg
same,fraction unbound at 7 day,[3],0.08
same,AUC(0-inf),[4],421 µg·h/mL
same,Cmax,[5],116 µg/mL
same,Cmax,[6],53.2 µg/mL
same,Cmax,[7],139 µg/mL
same,MRT,[8],9.05 h
same,AUC(0-inf),[9],425 µg·h/mL
same,AUC(0-inf),[10],1090 µg·h/mL
same,AUC(0-inf),[11],1290 µg·h/mL
same,half-life,[12],8.04 h
same,clearance,[13],0.123 mL/min/kg
same,clearance,[14],0.13 mL/min/kg
same,CL,Homo sapiens,0.745 mL/min/kg
same,CL renal at 0.5 h,[15],0.064 mL/min/kg
same,AUC tau,[16],645 µg·h/mL
same,Vd,[17],0.0983 L/kg
same,Cmax,[18],42.3 µg/mL
same,half-life,[19],7.9 h
same,clearance,[20],0.259 mL/min/kg
same,Vd,[21],0.101 L/kg
same,half-life,[22],8.9 h
same,Vd,[23],0.18 L/kg
same,concentration at 24 h,[24],5.67 µg/mL
